Measurements: the RNAGym collection of RNA variant scans (doi:10.1126/science.aae0568)
Fewer inactive variants are shown than the library holds.

B1: tRNA (parent)
chain: GUUCCGUUGGCGUAAUGGUAACGCGUCUCCCUCCUAAGGAGAAGACUGCGGGUUCGAGUCCCGUACGGAACG

Variants of: B1
Assay: yeast fitness relative to wild type (ratio to wild type); higher = fitter; tRNA-Arg(CCU), competitive growth, 37 C, YPD
Procedure, shortened: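 Variants of the tRNA-Arg(CCU) gene were chemically synthesised with a 3% per-site mutation rate across 69 sites and placed at the native genomic locus in Saccharomyces cerevisiae. Six parallel replicates of the pooled strains were competed in YPD at 37°C for 24 hours, and gene amplicons from the start and end populations were read by 100-nucleotide paired-end sequencing. Darwinian fitness relative to wild type was derived from changes in genotype frequencies. Genotypes required ≥ 100 starting reads, and estimates < 0.5 were set to 0.5.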

Row | Variant | yeast fitness
1 | GUUCCGUUGGCGUAAUGGUAAUGCGUCUCCCUUCUAAGGAGAAGACUGCGAGUUCGAGUCCCGUACGGAACG [C22U C33U G51A] | ≤ 0.5
2 | GUUCCGUUGGCGUAAUGGUAAUGCGUCUCUCUCCUAAGGCGAAGACUGCGGGUUAGAGUCCCGUGCGGAACG [C22U C30U A40C C55A A65G] | ≤ 0.5
3 | GUUCCGUUGGCGUAAUGGUAAUGCCUCUCCCUACUAAGGAGAAGACUGCGGGUUCGAGUCCCGUACGGAACG [C22U G25C C33A] | 0.552
4 | GUUCCGUUGGCGUAAUGGUAAUGCGUCUCCCUGCUAAGGAGAAGACUGCGGGUUCGAGUCCCGUACGGAACG [C22U C33G] | 0.551
5 | GUUCCGUUGGCGUAAUGGUAAUGCGUCUCCCUUCUAAGGAGAAGACUGCGGGUUCGAGUCCCGUACGGAACG [C22U C33U] | 0.717
6 | GUUCCGUUGGCGUAAUGGUAAUGCGUCUCUCUUCUAAGGAGAAGCCUGCGGGUUCGAGUCCCGUACGGAACG [C22U C30U C33U A45C] | 0.548
7 | GUUCCGUUGGCGUAAUGGUAAUGCGUCUCUCUCCUAGGGAGAAGACUCCGGGUUGGAGUCCCGUACGGAACG [C22U C30U A37G G48C C55G] | ≤ 0.5
8 | GUUCCGUUGGCGUAAUGGUAAUACGUCUCCCUCCUAAGGAGAAGACUACGGGUUCGAGUCCCGUUCGGAACG [C22U G23A G48A A65U] | ≤ 0.5
9 | GUUCCGUUGGCGUAAUGGUAAUGCGUCUCCCUGCUAAGGAGAAGACUGCGGGUUCGAGUCCCGUGCGGAACG [C22U C33G A65G] | ≤ 0.5
10 | GUUCCGUUGGCGUAAUGGUAAUGCGUCUCUCUCCUAAGGAGAAGACAGCGGGUUCGAGUCCCGUACGGAACG [C22U C30U U47A] | ≤ 0.5
11 | GUUCCGUUGGCGUAAUGGUAAUGCGUCUCCCUCCUAAGGAGAAGACUGCGGGUUCGAGUUCCGUACGGAUCG [C22U C60U A70U] | 0.678
12 | GUUCCGUUGGCGUAAUGGUAAUGCGUCUCCCUCUUAAGGAGAAGACUGCGGGUUCGAGUCCUGUACGGACCG [C22U C34U C62U A70C] | ≤ 0.5
13 | GUUCCGUUGGCGUAAUGGUAAUGCGUCUCCCUCGUAAGAAGAAGACUGCGGGUUCGAGUCCCGUAUGGAACG [C22U C34G G39A C66U] | ≤ 0.5
14 | GUUCCGUUGGCGUAAUGGUAAUGCAUCUCCCUCCUAAGGAGAAGACUGCGGGUUUGAGUCCCGUAUGGAACG [C22U G25A C55U C66U] | ≤ 0.5
15 | GUUCCGUUGGCGUAAUGGUAAUGCGUCUCUCUUCUAAGGAGAAGCCUGCGGGUUCGAGUCCCGUCCGGAACG [C22U C30U C33U A45C A65C] | ≤ 0.5
16 | GUUCCGUUGGCGUAAUGGUAAUGCGUCUUCCUCCUAAGGAAAAGACUGCGGGUUUGAGUCACGUACGGAACG [C22U C29U G41A C55U C61A] | ≤ 0.5
17 | GUUCCGUUGGCGUAAUGGUAAUGCGUCUCCCUUCUAAGGAGAAGACUGCGGAUUCGAGUCCCGUACGGAACG [C22U C33U G52A] | 0.566
18 | GUUCCGUUGGCGUAAUGGUAAUGCGUCUCACUCCUAAGGAGCAGACUGCGGGUUCGAAUCCCGUACGGAACG [C22U C30A A42C G58A] | ≤ 0.5
19 | GUUCCGUUGGCGUAAUGGUAAUGCGUCUCCCUCCUAAGGAGAAGACUGUGGGUUCGAGUCCCGAACGGAACG [C22U C49U U64A] | 0.53

Row | Variant | yeast fitness
20 | GUUCCGUUGGCGUAAUGGUAAUGCAUCUCCCUCCUAAGGAGAAGACUGCAGGUUCGAGUCCCGUACGGUACG [C22U G25A G50A A69U] | ≤ 0.5
21 | GUUCCGUUGGCGUAAUGGUAAUGCGUCUCCCUCCUAAGGAGAAGACUGCGGGUUCGAGUCCUGUCCGGAACG [C22U C62U A65C] | 0.691
22 | GUUCCGUUGGCGUAAUGGUAAUGCGUCUCCCUCCUAAGGAGAAGACUGCGGGUUCGAGUCCCGUAUGGCACG [C22U C66U A69C] | 0.593
23 | GUUCCGUUGGCGUAAUGGUAAUGCGUCUCCCUCCUAAGGAGAAGACUGCGGGUUCGAGUCACGUAUGGAACG [C22U C61A C66U] | ≤ 0.5
24 | GUUCCGUUGGCGUAAUGGUAAUGCAUCUCCCACCUCAGGAGAAGACUGCGGGUUCGAGUCCCGUACGGAGCG [C22U G25A U32A A36C A70G] | ≤ 0.5
25 | GUUCCGUUGGCGUAAUGGUAAUGCGUCUCCAUCCUACGGAGAAGACCGCGGGUUCGAGUCCCGUACAGAACG [C22U C31A A37C U47C G67A] | ≤ 0.5
26 | GUUCCGUUGGCGUAAUGGUAAUGCCUCCCCCUCCUGAGGAGAAGACUGCGAGUUCGAGUCCCGUACGGAACG [C22U G25C U28C A36G G51A] | ≤ 0.5
27 | GUUCCGUUGGCGUAAUGGUAAUGCGUCUCCCUCGUUAGGAGAAGACUGCGGGUUCGAGUCCCGUACGGAACG [C22U C34G A36U] | 0.519
28 | GUUCCGUUGGCGUAAUGGUAAUGCGUCUCCCUCCUAAGGAGAAGACUGGGGGUUCGAGUCCCGUACGGAACG [C22U C49G] | 0.87
29 | GUUCCGUUGGCGUAAUGGUAAUGCGUCUCCGUCCUAAGGAGAUGACUGCGGGUUCGAGUCCCGUACGGAACG [C22U C31G A43U] | 0.612
30 | GUUCCGUUGGCGUAAUGGUAAUGCGUCUCCGUCCUAAGGAGAAGACUCCGGGUUCGAGUCCCGUACGGAACG [C22U C31G G48C] | ≤ 0.5
31 | GUUCCGUUGGCGUAAUGGUAAUGCGUCUCCCUCCUAAGGAGAAGACUGCGGGUUCGAGUUCCGUACGGAACG [C22U C60U] | 0.723
32 | GUUCCGUUGGCGUAAUGGUAAUGCGUCUCCCUCCUAAAGAGAAGACUGCGGGUUCGAGUCCCGUACGGAACG [C22U G38A] | 0.748
33 | GUUCCGUUGGCGUAAUGGUAAUGCGUCUCGCUCCUAAGGAGAAGACUGCGGGUUCGUGUCCCGUACGGAACG [C22U C30G A57U] | ≤ 0.5
34 | GUUCCGUUGGCGUAAUGGUAAUCCGUCUCCCUCCUAAGGAGAAGACUGCGGGUUUGAGUGCCGUACGGAACG [C22U G23C C55U C60G] | 0.54
35 | GUUCCGUUGGCGUAAUGGUAAUGCGUCUCCGUCCUAAGGAGAAGACUGUGGGUUCGAGUCCCGUGCGGAACG [C22U C31G C49U A65G] | ≤ 0.5
36 | GUUCCGUUGGCGUAAUGGUAAUACGUCUCCCUCCUAAGGAGAAGACUGCGGGUUCAAGUCCCGUACGGAACG [C22U G23A G56A] | ≤ 0.5
37 | GUUCCGUUGGCGUAAUGGUAAUGCGUCUCCGUCCUAAGGAGAAGACUGCGAGUUCGAGUCCCGUACGGAACG [C22U C31G G51A] | 0.563
38 | GUUCCGUUGGCGUAAUGGUAAUGCGUCUCCGUCCUAAGGAGAAGACUGCGGGUUCGAGUCCCGUACCGAACG [C22U C31G G67C] | 0.653
